From ChEMBL document CHEMBL1144643, “Optimization of imidazole amide derivatives as cannabinoid-1 receptor antagonists for the treatment of obesity” (Bioorg Med Chem Lett, 2007)
Activity calls are given as the source filed them. The calls are words filed in the database; no cut-off is given here.

Tests used:
Cannabinoid receptor 1 [1] = molecular target: T1, Cannabinoid receptor 1 (Homo sapiens, UniProt P21554); test: biochemical; assay type: cell-based, HEK293
Cannabinoid receptor 2 = Cannabinoid receptor 2 (Homo sapiens, UniProt P34972); test: Displacement of [3H][…] from human CB2 receptor expressed in HEK293 cells; assay type: cell-based
Sequence of Cannabinoid receptor 2 (P34972 whole entry): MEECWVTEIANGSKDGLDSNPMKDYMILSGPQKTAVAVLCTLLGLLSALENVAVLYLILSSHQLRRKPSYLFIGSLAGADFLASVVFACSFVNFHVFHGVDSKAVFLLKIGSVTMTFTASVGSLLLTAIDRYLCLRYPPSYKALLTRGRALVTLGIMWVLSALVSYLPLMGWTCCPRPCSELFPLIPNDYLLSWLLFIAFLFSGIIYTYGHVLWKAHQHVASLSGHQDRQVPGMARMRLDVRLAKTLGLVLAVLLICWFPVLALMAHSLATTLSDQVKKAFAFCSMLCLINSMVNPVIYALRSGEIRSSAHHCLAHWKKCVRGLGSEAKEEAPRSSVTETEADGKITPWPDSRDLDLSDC
How it was run: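 HEK 293 membranes expressing human CB-2 (3.3 µg protein) incubated with 0.3 nM [3H]CP 55940 and varying competitor concentrations. Binding buffer: 50 mM Tris pH 7.4, 2.5 mM EDTA, 5 mM MgCl2, 0.1% fatty-acid-free BSA; 90 min at 30 °C with shaking. Nonspecific binding defined with 10 µM WIN 55212-2. Filtered through GF/C plates, read by scintillation counting. Nonlinear regression; mean of two or more triplicate runs.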

[2] = Cmax in Wistar rat plasma at 10 mg/kg, po; assay type: ADME, organism-based; set-up: dose 10 mg/kg, route oral
How it was run: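 Wistar rats dosed orally at 10 mg/kg, typically as a 30% cyclodextrin suspension or as a suspension in PEG400/25 mM methanesulfonic acid (80:20). Plasma levels sampled typically at 0.5, 1 and 2 h after dosing; Cmax taken from these time points.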

Rattus norvegicus [3] = test: Reduction of food intake in fasted-refed Wistar rat at 10 mg/kg, po after 0.5 to 4 hrs; assay type: functional; set-up: scale not given: the % may be the effect or the level left
How it was run: (§1)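 Male Wistar rats, individually housed on mesh floors, 12-h/12-h light/dark cycle, fasted overnight (18 h). Single oral dose of vehicle or compound at 10 mg/kg (2 mL/kg), vehicle 30% cyclodextrin or PEG/MSA, 1 h before re-feeding. Cumulative food intake recorded at 30, 60, 90, 180 and 240 min, corrected for spillage. 10 rats per group; percent reduction versus vehicle.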

Cannabinoid receptor 1 [4] = molecular target: T1, Cannabinoid receptor 1; test: Antagonist activity at human CB1 receptor expressed in CHOK1 cells assessed as inhibition of forskolin-stimulated cAMP levels; assay type: functional, cell-based; conditions: CHO-K1
How it was run: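 Incubated 20 min at 37 °C with graded agonist plus 3 µM forskolin (final), with or without a fixed antagonist concentration. cAMP measured by scintillation proximity assay. Kb from the agonist EC50 concentration ratio: pKb = log(CR−1) − log B.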

[5] = Drug level in Wistar rat brain at 10 mg/kg, po after 2 hrs; assay type: ADME, organism-based; set-up: dose 10 mg/kg, route oral; conditions: read-out: Drug uptake
How it was run: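 Brain levels measured 2 h after a 10 mg/kg oral dose to Wistar rats, within pharmacokinetic screening; oral vehicle was PEG/MSA suspension.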

Rattus norvegicus [6] = test: Reduction of body weight in Zucker fa/fa rat at 1 mg/kg, po after 13 days; assay type: functional, Zuker fa/fa; set-up: scale not given: the % may be the effect or the level left
How it was run: (§2)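 Two-day baseline body weight and 24 h food and water intake, then weight-matched into groups. Daily oral dose of 1, 5 or 10 mg/kg suspension (2 mL/kg) before the nocturnal feeding phase. Body weight recorded daily; change versus vehicle-treated rats.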

Rattus norvegicus [7] = test: Reduction of body weight in Zucker fa/fa rat at 10 mg/kg, po after 8 days; assay type: functional; set-up: scale not given: the % may be the effect or the level left
How it was run: as §2

Rattus norvegicus [8] = test: Reduction of food intake in fasted-refed Wistar rat at 10 mg/kg, po after 4 hrs; assay type: functional; set-up: scale not given: the % may be the effect or the level left
How it was run: as §1

Rattus norvegicus [9] = test: Reduction of food intake in fasted-refed Wistar rat at 10 mg/kg, po after 1 hr; assay type: functional; set-up: scale not given: the % may be the effect or the level left
How it was run: as §1

Rattus norvegicus [10] = test: Reduction of body weight in Zucker fa/fa rat at 10 mg/kg, po after 13 days; assay type: functional; set-up: scale not given: the % may be the effect or the level left
How it was run: as §2

Rattus norvegicus [11] = test: Reduction of food intake in fasted-refed Wistar rat at 10 mg/kg, po after 1.5 hrs; assay type: functional; set-up: scale not given: the % may be the effect or the level left
How it was run: as §1

Rattus norvegicus [12] = test: Reduction of body weight in Zucker fa/fa rat at 5 mg/kg, po after 13 days; assay type: functional; set-up: scale not given: the % may be the effect or the level left
How it was run: as §2

Rattus norvegicus [13] = test: Reduction of food intake in fasted-refed Wistar rat at 10 mg/kg, po after 0.5 hrs; assay type: functional; set-up: scale not given: the % may be the effect or the level left
How it was run: as §1

Rattus norvegicus [14] = test: Reduction of food intake in fasted-refed Wistar rat at 10 mg/kg, po after 3 hrs; assay type: functional; set-up: scale not given: the % may be the effect or the level left
How it was run: as §1

Rattus norvegicus [15] = test: Effect on cumulative food intake in fasted-refed Wistar rat assessed as appetite suppression at 10 mg/kg, po; assay type: functional, organism-based; set-up: dose 10 mg/kg
How it was run: as §1

T1 sequence (P21554 whole entry): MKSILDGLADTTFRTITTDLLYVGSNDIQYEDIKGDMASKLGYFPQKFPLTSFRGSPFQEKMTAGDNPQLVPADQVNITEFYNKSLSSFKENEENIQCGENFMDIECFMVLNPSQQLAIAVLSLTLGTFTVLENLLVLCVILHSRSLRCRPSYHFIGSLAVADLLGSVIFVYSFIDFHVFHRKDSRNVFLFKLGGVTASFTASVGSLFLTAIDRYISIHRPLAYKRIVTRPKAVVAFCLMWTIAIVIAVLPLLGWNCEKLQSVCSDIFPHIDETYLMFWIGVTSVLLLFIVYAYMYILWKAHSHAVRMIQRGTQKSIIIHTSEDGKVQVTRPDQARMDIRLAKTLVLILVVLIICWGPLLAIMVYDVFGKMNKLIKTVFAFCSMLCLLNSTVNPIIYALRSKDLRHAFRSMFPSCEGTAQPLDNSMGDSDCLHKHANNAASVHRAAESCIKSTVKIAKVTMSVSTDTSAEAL

Molecule `CCCCc1c(C(=O)N[C@H]2CCCC[C@@H]2O)nc(-c2ccccc2Cl)n1-c1ccc(Cl)cc1` has a Ki (Cannabinoid receptor 1 [1]) of 10 nM.

Work on `O=C(N[C@@H]1CCC[C@H]1O)c1cn(-c2ccc(Cl)cc2)c(-c2ccccc2Cl)n1` yielded a Ki (Cannabinoid receptor 1 [1]) of 75 nM.

Work on `CCc1ccccc1-c1nc(C(=O)NC2CCCCC2)cn1-c1ccc(Cl)cc1` yielded a Ki (Cannabinoid receptor 1 [1]) of 39 nM.

With `O=C(N[C@H]1CCCC[C@@H]1O)c1cn(-c2ccc(Cl)cc2)c(-c2ccccc2Cl)n1` the Ki (Cannabinoid receptor 2) was 5300 nM, the Cmax [2] was 1640 nM and the Activity (Rattus norvegicus [3]) was 34%. For the same molecule, the Kb (Cannabinoid receptor 1 [4]) was 7.1 nM, the Ki (Cannabinoid receptor 1 [1]) was 29 nM and the concentration at 2 h [5] was 110 nM.

With `COc1ccc(-n2cc(C(=O)NC3CCCCC3)nc2-c2ccc(Cl)cc2Cl)cc1` the Ki (Cannabinoid receptor 1 [1]) was 4.9 nM.

Molecule `CC1CCC(n2cc(C(=O)NC3CCCCC3)nc2-c2ccccc2Cl)CC1` (stereo not given) has a Ki (Cannabinoid receptor 1 [1]) of 17 nM.

`CCc1c(C(=O)N[C@H]2CCCC[C@@H]2O)nc(-c2ccccc2Cl)n1-c1ccc(Cl)cc1` showed a Ki (Cannabinoid receptor 2) of 2300 nM.

For `Cc1ccc(-n2cc(C(=O)NC3CCCCC3)nc2-c2ccccc2Cl)cc1`, the Ki (Cannabinoid receptor 1 [1]) was 4.6 nM.

`CN[C@H]1CCCC[C@@H]1NC(=O)c1cn(-c2ccc(Cl)cc2)c(-c2ccc(Cl)cc2Cl)n1` gave a Ki (Cannabinoid receptor 1 [1]) of 620 nM.

Work on `O=C(NC1CCCCC1)c1cn(-c2ccc(F)cc2)c(-c2ccc(Cl)cc2Cl)n1` yielded a Ki (Cannabinoid receptor 1 [1]) of 8.2 nM.

For `N[C@@H]1CCCC[C@H]1NC(=O)c1cn(-c2ccc(Cl)cc2)c(-c2ccc(Cl)cc2Cl)n1`, the Ki (Cannabinoid receptor 1 [1]) was 940 nM.

`COc1ccc(-n2cc(C(=O)NC3CCCCC3)nc2-c2ccccc2Cl)cc1` showed a Ki (Cannabinoid receptor 1 [1]) of 9 nM.

Work on `O=C(NC1CCCCC1O)c1cn(-c2ccc(Cl)cc2)c(-c2ccc(Cl)cc2Cl)n1` (racemic) yielded a Ki (Cannabinoid receptor 2) of 1100 nM, an Activity (Rattus norvegicus [3]) of 21% and a Kb (Cannabinoid receptor 1 [4]) of 4.4 nM. It also gave a Ki (Cannabinoid receptor 1 [1]) of 22 nM.

Molecule `O=C(N[C@H]1c2ccccc2C[C@H]1O)c1cn(-c2ccc(Cl)cc2)c(-c2ccccc2Cl)n1` has a Ki (Cannabinoid receptor 2) of 1200 nM, a Kb (Cannabinoid receptor 1 [4]) of 2.2 nM and a Ki (Cannabinoid receptor 1 [1]) of 6.3 nM.

`O=C(NC1CCCCC1)c1cn(-c2cccnc2)c(-c2ccccc2Cl)n1` showed a Ki (Cannabinoid receptor 1 [1]) of 1100 nM.

`O=C(N[C@H]1c2ccccc2C[C@@H]1O)c1cn(-c2ccc(Cl)cc2)c(-c2ccccc2Cl)n1` (racemic) showed a Ki (Cannabinoid receptor 1 [1]) of 22 nM.

Work on `O=C(N[C@H]1Cc2ccccc2[C@@H]1O)c1cn(-c2ccc(Cl)cc2)c(-c2ccccc2Cl)n1` (racemic) yielded a Ki (Cannabinoid receptor 1 [1]) of 41 nM.

Molecule `O=C(NC1CCCCC1)c1cn(-c2ccc(Cl)cc2)c(-c2ccccc2)n1` has a Ki (Cannabinoid receptor 1 [1]) of 130 nM.

In the case of `CCCc1c(C(=O)N[C@H]2CCCC[C@@H]2O)nc(-c2ccccc2Cl)n1-c1ccc(Cl)cc1`, the Ki (Cannabinoid receptor 2) is reported as 2700 nM, the Kb (Cannabinoid receptor 1 [4]) is reported as 1.4 nM and the Ki (Cannabinoid receptor 1 [1]) is reported as 5.7 nM.

For `O=C(NC1CCCCC1)c1cn(-c2ccc(Cl)cc2)c(-c2ccccc2Cl)n1`, the Ki (Cannabinoid receptor 2) was 2300 nM, the Kb (Cannabinoid receptor 1 [4]) was 11 nM and the Ki (Cannabinoid receptor 1 [1]) was 2.2 nM.

In the case of `CN[C@@H]1CCCC[C@H]1NC(=O)c1cn(-c2ccc(Cl)cc2)c(-c2ccc(Cl)cc2Cl)n1`, the Ki (Cannabinoid receptor 1 [1]) is reported as 920 nM.

`CN(C(=O)c1cn(-c2ccc(Cl)cc2)c(-c2ccccc2Cl)n1)C1CCCCC1` gave a Ki (Cannabinoid receptor 1 [1]) of 34 nM.

Work on `CC(C)c1c(C(=O)N[C@H]2CCCC[C@@H]2O)nc(-c2ccccc2Cl)n1-c1ccc(Cl)cc1` yielded a Ki (Cannabinoid receptor 1 [1]) of 18 nM.

In the case of `Cc1ccccc1-c1nc(C(=O)NC2CCCCC2)cn1-c1ccc(Cl)cc1`, the Ki (Cannabinoid receptor 2) is reported as greater than 1000 nM, the Kb (Cannabinoid receptor 1 [4]) is reported as 7.3 nM and the Ki (Cannabinoid receptor 1 [1]) is reported as 21 nM.

For `N[C@H]1CCCC[C@@H]1NC(=O)c1cn(-c2ccc(Cl)cc2)c(-c2ccc(Cl)cc2Cl)n1`, the Ki (Cannabinoid receptor 1 [1]) was 270 nM.

In the case of `O=C(N[C@@H]1CCCC[C@H]1O)c1cn(-c2ccc(Cl)cc2)c(-c2ccccc2Cl)n1`, the Kb (Cannabinoid receptor 1 [4]) is reported as 22 nM and the Ki (Cannabinoid receptor 1 [1]) is reported as 97 nM.

In the case of `O=C(N[C@@H]1c2ccccc2C[C@@H]1O)c1cn(-c2ccc(Cl)cc2)c(-c2ccccc2Cl)n1`, the Ki (Cannabinoid receptor 2) is reported as 5100 nM, the Kb (Cannabinoid receptor 1 [4]) is reported as 9.2 nM and the Ki (Cannabinoid receptor 1 [1]) is reported as 18 nM.

With `CCc1c(C(=O)N[C@H]2CCCC[C@@H]2O)nc(-c2ccccc2Cl)n1-c1ccc(Br)cc1` the Activity (Rattus norvegicus [6]) was -1.9%, the Ki (Cannabinoid receptor 2) was 2700 nM and the Activity (Rattus norvegicus [7]) was 5.6%. It also gave a Cmax [2] of 2100 nM, an Activity (Rattus norvegicus [8]) of 35% and an Activity (Rattus norvegicus [9]) of 64%. The Activity (Rattus norvegicus [10]) was -10.6%, the Kb (Cannabinoid receptor 1 [4]) was 13 nM and the Activity (Rattus norvegicus [11]) was 62%. For the same molecule, the Activity (Rattus norvegicus [12]) was -6.1%, the Ki (Cannabinoid receptor 1 [1]) was 3.7 nM and the Activity (Rattus norvegicus [13]) was 63%. It also gave an Activity (Rattus norvegicus [14]) of 52%.

Work on `O=C(NC1CCCCC1)c1cn(-c2ccc(Cl)cc2)c(-c2ccc(F)cc2F)n1` yielded a Ki (Cannabinoid receptor 1 [1]) of 36 nM.

In the case of `O=C(N[C@H]1Cc2ccccc2[C@H]1O)c1cn(-c2ccc(Cl)cc2)c(-c2ccccc2Cl)n1` (racemic), the Ki (Cannabinoid receptor 1 [1]) is reported as 17 nM.

With `O=C(N[C@H]1CCCC[C@@H]1O)c1nc(-c2ccccc2Cl)n(-c2ccc(Cl)cc2)c1Br` the Ki (Cannabinoid receptor 1 [1]) was 19 nM.

With `Cc1c(C(=O)N[C@H]2CCCC[C@@H]2O)nc(-c2ccccc2Cl)n1-c1ccc(Cl)cc1` the Ki (Cannabinoid receptor 1 [1]) was 6.9 nM.

With `O=C(N[C@H]1CCC[C@@H]1O)c1cn(-c2ccc(Cl)cc2)c(-c2ccccc2Cl)n1` the Ki (Cannabinoid receptor 2) was 6300 nM, the Cmax [2] was 2110 nM and the Activity (Rattus norvegicus [3]) was 26%. It also gave a Kb (Cannabinoid receptor 1 [4]) of 9.7 nM, a Ki (Cannabinoid receptor 1 [1]) of 29 nM and a concentration at 2 h [5] of 330 nM.

For `O=C(NC1CCCCC1)c1cn(-c2ccc(Cl)cc2)c(-c2ccc(Cl)cc2Cl)n1`, the Ki (Cannabinoid receptor 2) was 240 nM, the Cmax [2] was 50 nM and the Activity (Rattus norvegicus [15]) was “inactive”. The Kb (Cannabinoid receptor 1 [4]) was 18 nM and the Ki (Cannabinoid receptor 1 [1]) was 3.9 nM.

With `Cc1ccc(-n2cc(C(=O)NC3CCCCC3)nc2-c2ccc(Cl)cc2Cl)cc1` the Ki (Cannabinoid receptor 1 [1]) was 1.9 nM.

For `Cc1c(C(=O)NN2CCCCC2)nn(-c2ccc(Cl)cc2Cl)c1-c1ccc(Cl)cc1` [RIMONABANT], the Activity (Rattus norvegicus [7]) was 6.5%.

For `O=C(NC1CCCCC1)c1cn(-c2ccc(F)cc2)c(-c2ccccc2Cl)n1`, the Ki (Cannabinoid receptor 1 [1]) was 20 nM.

Molecule `COc1ccccc1-c1nc(C(=O)NC2CCCCC2)cn1-c1ccc(Cl)cc1` has a Ki (Cannabinoid receptor 1 [1]) of 95 nM.

In the case of `O=C(NC1CCCCC1)c1cn(-c2ccc(Cl)cc2)c(-c2cc(Cl)ccc2Cl)n1`, the Ki (Cannabinoid receptor 1 [1]) is reported as 25 nM.

Work on `Cc1ccc(-c2nc(C(=O)NC3CCCCC3)cn2-c2ccc(Cl)cc2)c(C)c1` yielded a Ki (Cannabinoid receptor 1 [1]) of 7.2 nM.
